BindingDB's records for doi:10.1021/jm701107h (The Ohio State University, 2008)

Target: T1, Aromatase (Homo sapiens, UniProt P11511)
T1 sequence (P11511 whole entry): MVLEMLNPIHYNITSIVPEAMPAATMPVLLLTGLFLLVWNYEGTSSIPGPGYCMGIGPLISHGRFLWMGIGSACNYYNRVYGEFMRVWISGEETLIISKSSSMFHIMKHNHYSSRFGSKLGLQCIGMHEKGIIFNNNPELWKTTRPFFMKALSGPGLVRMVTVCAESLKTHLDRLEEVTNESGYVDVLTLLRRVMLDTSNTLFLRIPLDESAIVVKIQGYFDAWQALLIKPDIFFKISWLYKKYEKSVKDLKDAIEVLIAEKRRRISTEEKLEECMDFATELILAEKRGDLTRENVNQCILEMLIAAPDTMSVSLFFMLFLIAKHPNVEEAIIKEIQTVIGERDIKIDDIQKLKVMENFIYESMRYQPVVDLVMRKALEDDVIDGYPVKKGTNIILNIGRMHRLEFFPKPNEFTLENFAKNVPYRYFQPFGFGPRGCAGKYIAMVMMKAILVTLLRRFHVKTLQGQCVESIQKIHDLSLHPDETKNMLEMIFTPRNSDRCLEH
Assay: Inhibition of aromatase in human SKBR3 cells by tritiated water release assay
Procedure, shortened: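 Subconfluent SK-BR-3 cells were switched to defined DMEM/F12 (human albumin, transferrin, insulin) and treated 24 h at five concentrations in triplicate (0.1% DMSO vehicle). They were then incubated 3 h with 100 nM [1β-3H]-androstenedione. TCA-precipitated medium was chloroform-extracted and charcoal-treated, and 3H2O counted as pmol/h/10^6 cells, normalized by DNA assay. IC50 was taken from sigmoidal dose–response fits.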

IC50 | SMILES
> 25 µM | COc1cc([N+](=O)[O-])ccc1NS(C)(=O)=O [N-(2-methoxy-4-nitrophenyl)methanesulfonamide]
> 25 µM | COc1cc([N+](=O)[O-])ccc1N(C)S(C)(=O)=O [N-methyl-N-(2-methoxy-4-nitrophenyl)methanesulfonamide]
